12 molecules from ChEMBL document CHEMBL1124101, “Asymmetrical bisintercalators as potential antitumor agents” (1988) can be followed below.

By MTD is commonly meant the largest dose that counted as tolerated. By T/C is commonly meant the result in the treated group divided by that in the control group, in per cent.

The subject of one assay is Nucleic Acid. Description: Binding affinity for DNA. In kind it is nucleic-acid assay. The procedure, abridged: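 Fluorometric competition with ethidium dimer (6.4 × 10^-7 M) pre-equilibrated 24 h with calf thymus DNA (1.6 × 10^-6 M base pairs). Drug was added at varying concentrations. Fluorescence was excited at 540 nm and read at 610 nm. Bound ethidium dimer per base pair was derived, and computed displacement curves were fitted to the experimental ones to give apparent affinity constants (M^-1).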

For the next assay, the system named is Escherichia coli. As to the kind of experiment: Cytotoxicity on Escherichia coli polA strain mutant expressed as dose required to inhibit 37% of cell growth. The assay is classed as functional.
In assay [1] the test system is L1210. As to the kind of experiment: Dose that inhibits 50% of the L1210 cell growth after 24 hr exposure to the compound. In kind it is functional. The note with it: Mus musculus, L1210, 24 h; read-out: ED50 (the source's name).
For assay [2], the system named is L1210. Description: Maximal tolerated dose for anti-tumor activity in vivo on L1210-infected mice. The assay is classed as functional, Mus musculus.
For assay [3], the system named is L1210. As to the kind of experiment: Optimal dose for anti-tumor activity in vivo on L1210-infected mice. In kind it is functional, Mus musculus.
The species entered for another assay is Mus musculus. As to the kind of experiment: Treated mean survival time per control mean survival time. In kind it is functional.
Assay [4] has as its system L1210. Description: Dose required to inhibit the cloning efficiency to a factor of 37%,measured in vitro on L1210 cells after 24-h exposure.

For the molecule `COc1ccc2[nH]c3ccc4cc[n+](CCN5CCC(CCC6CCN(CC[n+]7ccc8ccc9[nH]c%10ccc(OC)cc%10c9c8c7)CC6)CC5)cc4c3c2c1.CS(=O)(=O)[O-].CS(=O)(=O)[O-]`, the K app x10e-7 with Nucleic Acid worked out at 7 M⁻¹. The results for the EC37 in the assay with Escherichia coli and in the assay with L1210 [4] were 0.015 µM and 0.22 µM, respectively. In addition, in the assay with L1210 [1], the EC50 amounted to 1.34 µM. Further, the MTD with L1210 [2] was 20 mg/kg. In the assay on L1210 [3], the OD was 5 mg/kg. Further, the T/C in the assay listed under Mus musculus was 143%.

Regarding `COc1ccc2nc3cc(Cl)ccc3c(NCCN3CCC(C4CCN(CC[n+]5ccc6ccc7[nH]c8ccc(OC)cc8c7c6c5)CC4)CC3)c2c1.[Cl-]`, the K app x10e-7 in the assay on Nucleic Acid was 5 M⁻¹. The EC37 was found to be 0.057 µM in the assay with Escherichia coli and 17 µM with L1210 [4]. Besides, in the assay with L1210 [1], the EC50 stood at 2.7 µM. Besides, the MTD in the assay with L1210 [2] was 15 mg/kg. Moreover, the OD with L1210 [3] came to 15 mg/kg.

Turning to `COc1ccc2c(c1)c1c3c[n+](CCN4CCC(CCCC5CCN(CC[n+]6ccc7ccc8c(c7c6)c6cc(OC)ccc6n8C)CC5)CC4)ccc3ccc1n2C.CS(=O)(=O)[O-].CS(=O)(=O)[O-]`, in the assay with Nucleic Acid, the K app x10e-7 is 20 M⁻¹. For the same molecule, the EC37 in the assay on Escherichia coli turned out to be 0.009 µM; in the assay on L1210 [4], 0.15 µM. Besides, the EC50 in the assay with L1210 [1] was 0.26 µM. In the assay on L1210 [2], this molecule displayed an MTD of 10 mg/kg. Moreover, in the assay with L1210 [3], the OD was found to be 10 mg/kg.

Molecule `COc1ccc2[nH]c3ccc4cc[n+](CCCN5CCC(C6CCN(CC[n+]7ccc8ccc9[nH]c%10ccc(OC)cc%10c9c8c7)CC6)CC5)cc4c3c2c1.CS(=O)(=O)[O-].CS(=O)(=O)[O-]` gave a K app x10e-7 with Nucleic Acid of 5 M⁻¹. Besides, the EC37 in the assay on Escherichia coli turned out to be 0.016 µM; in the assay with L1210 [4] it was 0.09 µM. Further, the EC50 in the assay on L1210 [1] was determined as 0.72 µM. Also, in the assay with L1210 [2], the MTD worked out at 20 mg/kg. The molecule further registered an OD in the assay on L1210 [3] of 10 mg/kg. In addition, in the assay filed under Mus musculus, the T/C was determined as 137%.

Regarding `COc1ccc2[nH]c3ccc4cc[n+](CCN5CCC(CCCC6CCN(CC[n+]7ccc8ccc9[nH]c%10ccc(OC)cc%10c9c8c7)CC6)CC5)cc4c3c2c1.CS(=O)(=O)[O-].CS(=O)(=O)[O-]`, the K app x10e-7 in the assay on Nucleic Acid stood at 5 M⁻¹. Further, the EC37 was found to be 0.087 µM with Escherichia coli and 0.14 µM in the assay on L1210 [4]. In addition, in the assay on L1210 [1], the EC50 turned out to be 0.34 µM. This molecule also yielded an MTD in the assay on L1210 [2] of 10 mg/kg. In the assay with L1210 [3], this molecule had an OD of 5 mg/kg.

In the case of `COc1ccc2nc3cc(Cl)ccc3c(NCCN3CCC(C4CCN(CC[n+]5ccc6ccc7c(c6c5)c5cc(OC)ccc5n7C)CC4)CC3)c2c1.CS(=O)(=O)[O-]`, in the assay on Nucleic Acid, the K app x10e-7 came to 10 M⁻¹. Further, the EC37 was 0.029 µM in the assay on Escherichia coli and above 0.9 µM with L1210 [4]. Besides, the EC50 with L1210 [1] is 0.24 µM. In addition, in the assay with L1210 [2], the maximal tolerated dose (MTD) was 15 mg/kg. Also, the OD in the assay with L1210 [3] worked out at 15 mg/kg.

As for `COc1ccc2[nH]c3ccc4cc[n+](CCN5CCC(CC6CCN(CC[n+]7ccc8ccc9[nH]c%10ccc(OC)cc%10c9c8c7)CC6)CC5)cc4c3c2c1.CS(=O)(=O)[O-].CS(=O)(=O)[O-]`, in the assay with Nucleic Acid, the K app x10e-7 was determined as 10 M⁻¹. The figures for the EC37 in the assay on Escherichia coli and in the assay on L1210 [4] were 0.021 µM and 0.063 µM, respectively. Besides, the EC50 in the assay on L1210 [1] turned out to be 1.08 µM. This molecule registered an MTD in the assay on L1210 [2] of 30 mg/kg. Moreover, the OD in the assay with L1210 [3] was found to be 7 mg/kg. In addition, the T/C in the assay filed under Mus musculus is listed as 175%.

On to `COc1ccc2c(c1)c1c3c[n+](CCCN4CCC(C5CCN(CC[n+]6ccc7ccc8c(c7c6)c6cc(OC)ccc6n8C)CC5)CC4)ccc3ccc1n2C.CS(=O)(=O)[O-].CS(=O)(=O)[O-]`, for which the K app x10e-7 in the assay with Nucleic Acid turned out to be 1 M⁻¹. Moreover, the results for the EC37 with Escherichia coli and in the assay with L1210 [4] were 0.025 µM and 0.112 µM, respectively. For the same molecule, the EC50 in the assay with L1210 [1] is above 0.9 µM. Moreover, the MTD in the assay with L1210 [2] was 10 mg/kg. This molecule returned an OD in the assay with L1210 [3] of 10 mg/kg. In addition, the T/C in the assay filed under Mus musculus is on record as 128%.

In the assay with Nucleic Acid, `COc1ccc2c(c1)c1c3c[n+](CCN4CCC(CC5CCN(CC[n+]6ccc7ccc8c(c7c6)c6cc(OC)ccc6n8C)CC5)CC4)ccc3ccc1n2C.CS(=O)(=O)[O-].CS(=O)(=O)[O-]` gave a K app x10e-7 of 20 M⁻¹. Moreover, the EC37 was 0.014 µM in the assay with Escherichia coli and 0.013 µM in the assay with L1210 [4]. The EC50 in the assay on L1210 [1] worked out at 0.7 µM. The same molecule returned an MTD in the assay with L1210 [2] of 10 mg/kg. In the assay on L1210 [3], the OD is 3 mg/kg. Also, the T/C in the assay filed under Mus musculus is recorded as 190%.

For `COc1ccc2c(c1)c1c3c[n+](CCN4CCC(CCC5CCN(CC[n+]6ccc7ccc8c(c7c6)c6cc(OC)ccc6n8C)CC5)CC4)ccc3ccc1n2C.CS(=O)(=O)[O-].CS(=O)(=O)[O-]`, the K app x10e-7 in the assay on Nucleic Acid stood at 3 M⁻¹. The EC37 in the assay on Escherichia coli was found to be 0.225 µM; with L1210 [4], 0.77 µM. In addition, in the assay on L1210 [1], the EC50 worked out at 0.9 µM. The molecule also showed an MTD with L1210 [2] of 10 mg/kg. In the assay with L1210 [3], this molecule displayed an OD of 5 mg/kg. The T/C in the assay listed under Mus musculus was determined as 170%.

`COc1ccc2c(c1)c1c3c[n+](CCN4CCC(C5CCN(CC[n+]6ccc7ccc8c(c7c6)c6cc(OC)ccc6n8C)CC5)CC4)ccc3ccc1n2C.CS(=O)(=O)[O-].CS(=O)(=O)[O-]` showed a K app x10e-7 in the assay on Nucleic Acid of 2 M⁻¹. Besides, the values for the EC37 with Escherichia coli and in the assay with L1210 [4] were 0.013 µM and 0.006 µM, respectively. Moreover, the EC50 in the assay with L1210 [1] came to 0.36 µM. The molecule also yielded an MTD with L1210 [2] of 10 mg/kg. The same molecule had an OD with L1210 [3] of 2.5 mg/kg. The T/C in the assay listed under Mus musculus worked out at 178%.

In the assay on Nucleic Acid, `COc1ccc2[nH]c3ccc4cc[n+](CCN5CCC(C6CCN(CC[n+]7ccc8ccc9[nH]c%10ccc(OC)cc%10c9c8c7)CC6)CC5)cc4c3c2c1.CS(=O)(=O)[O-].CS(=O)(=O)[O-]` registered a K app x10e-7 of 1 M⁻¹. For the same molecule, the EC37 stood at 0.013 µM in the assay on Escherichia coli and 0.024 µM in the assay on L1210 [4]. Also, in the assay with L1210 [1], the EC50 is 0.19 µM. This molecule also yielded an MTD in the assay on L1210 [2] of 10 mg/kg. In the assay on L1210 [3], the OD amounted to 10 mg/kg. The T/C in the assay listed under Mus musculus is given as 182%.
